In ChEMBL document CHEMBL3421600, “Hupehenols A-E, selective 11β-hydroxysteroid dehydrogenase type 1 (11β-HSD1) inhibitors from Viburnum hupehense” (J Nat Prod, 2015) one finds IC50 data, which are given here for 5 molecules.

Where only a bound is given, the exact number is not on record here.

In test [1] the target is T1, 11-beta-hydroxysteroid dehydrogenase type 2 (Mus musculus, UniProt P51661).
T1 sequence (P51661 whole entry): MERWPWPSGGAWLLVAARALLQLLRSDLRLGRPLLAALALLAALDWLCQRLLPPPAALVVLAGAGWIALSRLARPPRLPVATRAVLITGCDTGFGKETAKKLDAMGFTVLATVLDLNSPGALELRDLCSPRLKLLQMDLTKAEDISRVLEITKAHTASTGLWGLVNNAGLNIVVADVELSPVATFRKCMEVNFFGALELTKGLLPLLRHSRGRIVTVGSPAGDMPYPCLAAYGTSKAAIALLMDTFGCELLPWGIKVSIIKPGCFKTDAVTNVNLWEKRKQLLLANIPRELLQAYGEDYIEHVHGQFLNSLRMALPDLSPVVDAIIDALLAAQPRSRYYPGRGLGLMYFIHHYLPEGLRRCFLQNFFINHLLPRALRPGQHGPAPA
The test is described as follows: Inhibition of mouse 11beta-HSD2 overexpressed in microsomal fraction of HEK293 cells using [3H]-cortisol as substrate by scintillation proximity assay in presence of NAD+. Put shortly: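 Enzyme was murine 11β-HSD2 full-length cDNA in pcDNA3, stably expressed in HEK-293 cells selected with G418 (700 μg/mL). Microsomes from these cells were incubated with [3H]cortisol, NAD+ and compound. Activity was read by scintillation proximity assay and IC50 reported.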

In test [2] the target is 11-beta-hydroxysteroid dehydrogenase 1 (Mus musculus, UniProt P50172). The test is described as follows: Inhibition of mouse 11beta-HSD1 overexpressed in microsomal fraction of HEK293 cells assessed as formation of [3H]-cortisol from [3H]-cortisone by scintillation proximity assay in presence of NADPH. It is filed as cell-based. The essentials: (§1)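 Full-length human or murine 11β-HSD1 cDNA cloned into pcDNA3 and stably transfected into HEK-293 cells, selected with G418 (700 μg/mL). Microsomal fraction used as enzyme source. Microsomes incubated with NADPH, [3H]cortisone and compound. [3H]cortisol product captured by monoclonal antibody on protein A-coated SPA beads and read by scintillation proximity. IC50 reported.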
11-beta-hydroxysteroid dehydrogenase 1 (Mus musculus, UniProt P50172), sequence (P50172 whole entry): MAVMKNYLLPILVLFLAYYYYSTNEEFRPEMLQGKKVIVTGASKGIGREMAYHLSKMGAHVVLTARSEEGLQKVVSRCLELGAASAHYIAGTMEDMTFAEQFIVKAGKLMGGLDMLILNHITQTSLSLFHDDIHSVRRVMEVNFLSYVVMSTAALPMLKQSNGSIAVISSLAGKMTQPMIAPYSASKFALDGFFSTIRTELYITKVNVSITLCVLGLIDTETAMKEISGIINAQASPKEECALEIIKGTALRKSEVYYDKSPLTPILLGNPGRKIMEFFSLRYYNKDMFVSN

Test [3] addresses 11-beta-hydroxysteroid dehydrogenase 1 (Homo sapiens, UniProt P28845). Nature of the test: Inhibition of human 11beta-HSD1 overexpressed in microsomal fraction of HEK293 cells assessed as formation of [3H]-cortisol from [3H]-cortisone by scintillation proximity assay in presence of NADPH. Format: cell-based. Put shortly: as §1
In test [4] the target is T2, 11-beta-hydroxysteroid dehydrogenase type 2 (Homo sapiens, UniProt P80365).
T2 sequence (P80365 whole entry): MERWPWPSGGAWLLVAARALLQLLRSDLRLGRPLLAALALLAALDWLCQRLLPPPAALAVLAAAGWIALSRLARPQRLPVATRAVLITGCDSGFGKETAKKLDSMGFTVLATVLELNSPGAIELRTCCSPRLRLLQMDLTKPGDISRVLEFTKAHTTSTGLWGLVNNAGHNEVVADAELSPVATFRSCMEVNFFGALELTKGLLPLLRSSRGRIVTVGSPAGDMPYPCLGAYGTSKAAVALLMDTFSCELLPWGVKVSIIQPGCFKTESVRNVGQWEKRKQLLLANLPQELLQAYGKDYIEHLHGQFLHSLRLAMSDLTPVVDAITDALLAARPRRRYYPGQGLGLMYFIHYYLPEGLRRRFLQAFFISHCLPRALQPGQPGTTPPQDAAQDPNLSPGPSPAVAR
The test is described as follows: Inhibition of human 11beta-HSD2 overexpressed in microsomal fraction of HEK293 cells using [3H]-cortisol as substrate by scintillation proximity assay in presence of NAD+.

11-beta-hydroxysteroid dehydrogenase 1 (Homo sapiens, UniProt P28845), sequence (P28845 whole entry): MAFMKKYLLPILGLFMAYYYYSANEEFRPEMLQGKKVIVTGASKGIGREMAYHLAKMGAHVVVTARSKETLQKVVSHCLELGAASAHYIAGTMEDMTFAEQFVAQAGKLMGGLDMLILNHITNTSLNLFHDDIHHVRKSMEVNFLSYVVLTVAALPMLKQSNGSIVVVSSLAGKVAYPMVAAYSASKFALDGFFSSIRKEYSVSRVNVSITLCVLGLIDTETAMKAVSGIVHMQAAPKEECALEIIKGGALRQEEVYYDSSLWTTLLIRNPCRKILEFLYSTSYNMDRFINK

As for `CC(=O)O[C@@H]1C[C@@H]2[C@@]3(C)CC[C@H](O)C(C)(C)[C@@H]3CC[C@@]2(C)[C@]2(C)C(=O)C[C@@H](O)[C@@H]12`, the values for the IC50 in test [1], in test [2] and in test [3] were greater than 1000 µM, 4.7 µM and 0.0755 µM, respectively.
Consider `CC1(C)[C@@H](O)CC[C@]2(C)[C@H]3C[C@@H](O)[C@@H]4C=CC(=O)[C@@]4(C)[C@]3(C)CC[C@@H]12`, for which the half-inhibitory concentration (IC50) was 284 µM in test [4], greater than 1000 µM in test [1], 2.9 µM in test [2] and 0.395 µM in test [3].
In the case of `CO[C@@H]1CC(=O)[C@]2(C)[C@@H]1[C@H](O)C[C@@H]1[C@@]3(C)CC[C@H](O)C(C)(C)[C@@H]3CC[C@]12C`, the IC50 in test [1] was 292 µM; in test [2] it was 2.8 µM; in test [3] it was 0.194 µM.
Taken in the same sequence, the figures for `CO[C@@H]1CC(=O)[C@]2(C)[C@@H]1[C@H](OC(C)=O)C[C@@H]1[C@@]3(C)CC[C@H](O)C(C)(C)[C@@H]3CC[C@]12C` were 155 µM, 3.3 µM and 0.0153 µM.
For `CC(=O)O[C@@H]1C[C@@H]2[C@@]3(C)CC[C@H](O)C(C)(C)[C@@H]3CC[C@@]2(C)[C@]2(C)C(=O)C=C[C@@H]12` the same measures were 217 µM, 7.2 µM and 0.0341 µM.
